OX1R antag-1: antagonists of human orexin 1 receptor (OX1R); Orexin/Hypocretin receptor type 1 (Homo sapiens), O43613; OX1R-expressing cells, FRET antagonist read-out; inhibition, % at 6.6 µM; hit rate 1.8% among 330,000; AID 485270, 2010; in the data active means inhibition mostly above about 38%, no sharp cut-off; inactive means mostly below about 40%;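 further: 0% = agonist challenge alone and 100% = reference antagonist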
Target sequence (O43613 whole entry, looked up): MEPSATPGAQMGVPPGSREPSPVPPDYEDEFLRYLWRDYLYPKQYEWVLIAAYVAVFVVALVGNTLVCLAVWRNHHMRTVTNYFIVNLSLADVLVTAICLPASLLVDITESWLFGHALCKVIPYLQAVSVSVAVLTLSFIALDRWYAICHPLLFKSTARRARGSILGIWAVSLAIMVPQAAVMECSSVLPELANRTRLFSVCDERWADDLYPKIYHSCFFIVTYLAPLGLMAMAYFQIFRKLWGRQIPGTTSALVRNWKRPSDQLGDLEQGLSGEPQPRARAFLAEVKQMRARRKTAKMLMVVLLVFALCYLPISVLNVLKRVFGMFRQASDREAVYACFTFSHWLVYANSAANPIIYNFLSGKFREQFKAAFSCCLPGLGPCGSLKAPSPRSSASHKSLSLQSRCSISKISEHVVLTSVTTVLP
OX1R antag-2: OX1R (HCRTR1) antagonists, primary screen, fluorescence, CHO/OX1R cells, Fluo-8 calcium, orexin A; Orexin/Hypocretin receptor type 1 (Homo sapiens), O43613; Fluo-8 calcium fluorescence; inhibition, % at 5 µM; hit rate 0.43% among 330,000; AID 434989, 2010;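 active means inhibition above its plate's threshold, mean inhibition of all tested compounds on the plate plus 3 SD, cut at about 37% in these data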;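 further: 0% = orexin A challenge wells and 100% = SB-334867-A antagonist wells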
CHO parental Ca: ATP-evoked calcium signal inhibitors, parental CHO, primary screen, counter-screen for OX1R antagonist project, cell-based, fluorescence, Fluo-8 calcium dye; parental CHO-K1, ATP-induced calcium, Fluo-8 fluorescence; hit rate 0.63% among 330,000; AID 463079, 2010; inhibition, % at 5.6 µM;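 active means inhibition above that plate's mean sample inhibition plus 3 SD, cut at about 26% in these data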;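 further: 0% = ATP-challenged DMSO wells and 100% = DMSO wells without ATP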
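Assay system: parental CHO cells; Read-out basis: percent inhibition of ATP-evoked calcium rise, normalized to controls; Benchmarks: ATP and no-ATP DMSO wells; Compound dosing: single nominal dose of 5.6 µM per compound; Signal: Fluo-8 calcium dye fluorescence; Also added: ATP as calcium-mobilizing challenge; Repeats: singlicate.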
TAAR1 agonist: human TAAR1 agonists, primary screen, Fluo-8 calcium fluorescence, CHO RD-HGA16 cells | Trace amine-associated receptor 1 (Homo sapiens), Q96RJ0 | vehicle wells 0%, saturating PEA agonist 100% | activation, % at 3 µM | hit rate 0.99% among 360,000 | AID 624467, 2012;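 active means activation above the mean activation of all test compounds in the run plus 3 SD, cut at about 38% in these data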
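Assay system – CHO-derived RD-HGA16 cells with stable Gα16 and human TAAR1 · Compound dosing – one-point dosing at 3 µM (nominal) · Incubation – 17-24 h seeding, 75 min 37 °C dye, 30 min RT · Measured by – kinetic Fluo-8 calcium fluorescence · Control set – DMSO vehicle as 0%, PEA at EC100 as 100% · Repeats – single well for each compound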
TAAR1 antagonist: human TAAR1 antagonists, primary screen, Fluo-8 calcium fluorescence, CHO RD-HGA16 cells | Trace amine-associated receptor 1 (Homo sapiens), Q96RJ0 | antagonist | inhibition, % at 3 µM | hit rate 1.5% among 360,000 | AID 624466, 2012;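 active means inhibition above a per-plate cutoff, the mean inhibition of test compounds on that plate plus 3 SD, cut at about 49% in these data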;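 further: 0% = DMSO plus EC80 beta-PEA response and 100% = DMSO alone without agonist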
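Test system: CHO RD-HGA16 cells bearing hTAAR1 | Reagent: β-PEA, EC80 | Compound dosing: 3 µM, single point | Schedule: Dye loading 75 min at 37 °C, then 30 min room temperature | Signal: Calcium fluorescence with Fluo-8 | Evaluation: Percent inhibition of PEA-evoked calcium signal, max/basal emission ratio | Control set: DMSO-only wells and EC80 β-PEA-stimulated wells | Repeats: Singlicate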
OX1R Ca confirm: OX1R (HCRTR1) antagonists, confirmation, fluorescence, CHO/OX1R cells, Fluo-8 calcium, orexin A | shares compounds with OX1R antag-2 | orexin A calcium Fluo-8 fluorescence | inhibition, % at 5 µM | hit rate 38% among 1,100 | AID 492963, 2010; in the data active means inhibition above about 29%;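 further: 0% = agonist challenge alone and 100% = reference antagonist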
CHO Ca triplic: ATP-evoked calcium inhibition in parental CHO, counter-screen for OX1R antagonist project, cell-based, fluorescence, CHO-K1, triplicate | shares compounds with OX1R antag-2 | ATP-induced calcium, Fluo-8 fluorescence | inhibition, % at 5.6 µM | hit rate 9.3% among 1,100;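 active means inhibition above a per-plate limit, the mean inhibition of that plate's test compounds plus 3 SD, cut at about 25% in these data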;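 further: 0% = ATP challenge with DMSO and 100% = DMSO without ATP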
OX1R HTRF confirm: OX1R (HCRTR1) antagonists, confirmation, cell-based, HTRF | hit rate 49% among 1,800 | inhibition, % at 6.6 µM | OX1R-expressing cells, HTRF antagonist assay | shares compounds with OX1R antag-1; in the data active means inhibition above about 55%;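 further: CHO cells expressing OX1R stimulated with orexin A at about EC80; 0% = agonist challenge alone and 100% = reference antagonist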
CHO-K1 HTRF: signal inhibition in parental CHO-K1 cells, counter-screen for OX1R antagonist project, cell-based, HTRF | shares compounds with OX1R antag-1 | HTRF counterscreen | inhibition, % at 6.6 µM | hit rate 48% among 1,800; in the data active means inhibition above about 17%;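 further: 0% = agonist challenge with vehicle and 100% = vehicle alone without agonist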
An asterisk follows results filed as active; x = not tested or not shown. Compounds with a hit are over-represented: about 3.9% of the library has one in this group of screens.

SMILES	OX1R antag-1	OX1R antag-2	CHO parental Ca	TAAR1 agonist	TAAR1 antagonist	OX1R Ca confirm	CHO Ca triplic	OX1R HTRF confirm	CHO-K1 HTRF
Cc1nc2ccc(-c3nc4ccccc4o3)cc2[nH]1	105*	50*	-6	1	5	33*	-2	94*	1
Cc1cc(C(=O)COC(=O)c2ccc[nH]c2=O)c(C)n1CCc1ccc(F)cc1	20	-10	-7	14	0	x	x	x	x
COc1cccc2sc3cc(C#CC4(O)CCCCC4)ccc3c(=O)c12	80*	87*	-4	21	39	55*	-13	87*	15
C=CCNC(=O)C1CC1(c1ccc(C)cc1)c1ccc(C)cc1 (stereo not given)	12	-16	-17	-1	7	x	x	x	x
Cc1ccn2c(NCc3ccccc3)c(-c3cccc(SC4CCCCC4)c3)nc2c1	32	56	15	4	48	18	-4	x	x
Cn1cc(/C=C(\C#N)C(=O)Nc2ccccc2O)c2ccccc21	68*	57*	-8	x	x	57*	10	89*	11
CC(C)(C)c1cc(C(=O)CCN2CCOCC2)cc(C(C)(C)C)c1O	2	37	22	4	18	-3	-19	x	x
O=C(CCC(=O)Nc1ccc(Br)cc1)N/N=C/c1ccc(F)cc1	-6	-16	-8	18	5	x	x	x	x
COC(=O)[C@H](Cc1ccccc1)N1CC=CS1(=O)=O	x	x	x	1	-10	x	x	x	x
CC1(C(=O)O)CCCN1C(=O)c1cccc(OC(F)(F)F)c1 (stereo not given)	x	x	x	1	-21	x	x	x	x
O=C(Nc1cccc(Cl)c1)Nc1ccnc(-c2cccnc2)n1	67*	41*	6	20	55*	28	1	69*	7
O=C(Nc1cccc(S(=O)(=O)NCc2ccco2)c1)c1cc(-c2ccc(F)cc2)nc2ccccc12	65*	56*	12	11	57*	29*	-12	49	6
CCOC(=O)[C@@H](C)N(Cc1ccc(OC)cc1)S(=O)(=O)N(Cc1ccccc1)[C@H](C(=O)OC)C(C)C	9	50*	7	2	15	7	58*	x	x
Nc1nc(CSc2nnnn2-c2ccccc2)nc(N2CCCc3ccccc32)n1	83*	65*	-7	11	38	30*	0	44	-3
COc1ccc2cc(-c3ccccc3)c(=O)oc2c1	8	-19	-3	6	-16	x	x	x	x
CCOc1ccccc1CN1CCC(n2nccc2NC(=O)C2CCCC2)CC1	16	-29	-21	0	-17	x	x	x	x
COc1ccc2cc(C(=O)/C=C/c3cc(OC)c(O)c(OC)c3)ccc2c1	62*	35	-15	21	23	49*	-1	75*	-9
Cc1ccc(NC(=O)COc2cccc(Oc3ccccc3)c2)cc1S(=O)(=O)N1CCOCC1	30*	45*	-5	11	40	32*	-8	18	0
N#Cc1cn(-c2cccc(C(F)(F)F)c2)c(=O)[nH]c1=O	-2	2	-12	3	-27	x	x	x	x
CCOc1ccccc1N(CC(=O)NCCSCc1ccco1)S(=O)(=O)c1ccccc1	84*	43*	-21	0	50*	47*	-24	80*	-1
CN(Cc1c(C(=O)N/N=C/c2ccccc2)nnn1-c1nonc1N)c1ccccc1	72*	58*	-12	2	8	36*	0	83*	4
COc1ccc(OC(=O)N2CCOCC2)cc1	-3	26	3	-1	-1	-1	3	x	x
c1ccc2nc(-c3nc4ccccc4o3)ccc2c1	97*	24	-21	11	-9	46*	-8	98*	5
COc1ccc(S(=O)(=O)N2CCOC2CNC(=O)C(=O)NCc2ccc3c(c2)OCO3)cc1 (stereo not given)	17	-23	-17	0	-14	x	x	x	x
CC(C)=CCC/C(C)=C/CNC(=O)C[C@H]1C[C@H](C(=O)N2CCOCC2)[C@@]2(C)c3[nH]c4cc(CCC(=O)N(C)C)ccc4c3CCN2C1=O	13	28	2	2	-28	x	x	x	x
SMILES	OX1R antag-1	OX1R antag-2	CHO parental Ca	TAAR1 agonist	TAAR1 antagonist	OX1R Ca confirm	CHO Ca triplic	OX1R HTRF confirm	CHO-K1 HTRF
O=[N+]([O-])c1ccc(NN=Cc2ccccc2O)nc1	x	x	x	35	27	x	x	x	x
O=C(NC(=S)Nc1cc([N+](=O)[O-])ccc1O)c1cccnc1	15	-1	-6	0	0	x	x	x	x
CCc1cccc(CC)c1NC(=O)COC(=O)C1(c2ccc(Cl)cc2)CCCC1	30	-21	-22	-1	2	x	x	x	x
COc1cc(-c2cc(C(=O)N(C)Cc3ccccc3)c3ccccc3n2)cc(OC)c1OC	-26	-36	-25	5	47	x	x	x	x
COc1ccc(N=Cc2oc3ccc4ccccc4c3c2O)cc1	58*	25	14	17	28	27	20	67*	12
NNC(=O)c1cc2sccc2s1	87*	91*	-27	3	6	1	18	22	4
O=C(Nc1ccc(F)c(F)c1)C1CCCN1S(=O)(=O)c1ccc(F)cc1 (stereo not given)	74*	37*	9	1	14	42*	-15	70*	0
Cc1cc(C)c2nc(NC(=O)CN3C(=O)NC4(CCCC4)C3=O)sc2c1	69*	30	-12	5	-4	18	-3	52	0
CCCCc1nnn2c1C1c3cc(Br)ccc3CCN1C(=O)C2 (stereo not given)	x	x	x	2	-20	x	x	x	x
CN(C)c1ccc(NC(=S)c2ccc3ccccc3n2)cc1	93*	58*	0	-2	-10	29	14	85*	9

Compound activity as filed in PubChem.
